Publication PMC10442107 (Hepatology (Baltimore, Md.), 2023)
Like-named read-outs stand apart in the source and are kept apart here. Values belong to the compound of their own block, whether it stands above or below them.

How the values were obtained:
[1] = compared with levels in BDL mice of the current study; cited from earlier work
BDL mice = experiment: Bile duct ligation; assay type: in vivo, mouse; details: 3 mg/kg/d
Method in brief: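 Male mice on a C57BL/6J background, age-matched, underwent bile duct ligation. Oral gavage dosing started 3 days after surgery and continued once daily for 11 days, with the comparator ASBT inhibitor at 3 mg/kg. Blood for serum biochemistry was taken by cardiac puncture at sacrifice. RNAseq was run on RNA from terminal liver samples (15 mg fresh tissue).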

[2] = Oral pharmacokinetic profile of A3907 and A3309 in BDL mice; assay type: in vivo, mouse
Method in brief: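 Adult male C57BL/6 mice with bile duct ligation received the test compound or a gut-restricted ASBT inhibitor by mouth at 3 or 10 mg/kg once daily for 7 days. Plasma exposure was profiled and set against normal wild-type mice dosed under the same conditions.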

ileal ASBT = target: T1, ileal ASBT (Mus musculus, UniProt P70172); experiment: Pharmacodynamic study in normal wild-type C57BL/6N mice; assay type: in vivo
T1 sequence (P70172 1-348): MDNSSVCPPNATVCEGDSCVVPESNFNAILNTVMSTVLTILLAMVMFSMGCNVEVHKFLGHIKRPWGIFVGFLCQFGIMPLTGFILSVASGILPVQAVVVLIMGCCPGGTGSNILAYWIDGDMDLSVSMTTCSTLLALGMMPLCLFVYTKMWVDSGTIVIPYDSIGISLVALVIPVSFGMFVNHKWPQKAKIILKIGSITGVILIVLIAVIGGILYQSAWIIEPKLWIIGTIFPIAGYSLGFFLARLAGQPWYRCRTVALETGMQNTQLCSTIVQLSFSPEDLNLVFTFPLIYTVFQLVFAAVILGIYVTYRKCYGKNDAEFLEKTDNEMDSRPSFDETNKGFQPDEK
Method in brief: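 Adult C57BL/6N mice (13–14 weeks) were gavaged daily for 8 days with the test compound at 3 or 10 mg/kg/d or with vehicle (0.5% CMC + 0.1% Tween 80). Feces were collected between days 6 and 7 and urine 2 h after the day-8 terminal dose. Total bile acids were measured with commercial kits and compared with vehicle by 1-way ANOVA with Dunnett post hoc test.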

Mdr2 −/− mice = details: cited from earlier work
[3] = pediatric, cited from earlier work
[4] = 11 days, A3907 vs A3309 comparison
[5] = progressive familial intrahepatic cholestasis

serum levels compared with A3907 ([2]; BDL mice, 3 or 10 mg/kg oral daily): significantly lower than A3907 | plasma exposure in BDL mice relative to normal WT mice ([2]; same experimental conditions, WT data not shown): ~ 6 fold | urine BA levels (ileal ASBT; normal mice, oral 3 and 10 mg/kg/d, 2 hours after dose on day 8): did not change | fecal BA levels (ileal ASBT; normal nonfasted mice, oral 3 and 10 mg/kg/d once daily for 7 days, vs vehicle): significant elevation of fecal BA levels
SMILES: CCCCC1(CCCC)CN(c2ccccc2)c2cc(SC)c(OCC(=O)N[C@@H](C(=O)NCC(=O)O)c3ccccc3)cc2S(=O)(=O)C1 [A3309]
systemic exposure in humans at the therapeutically relevant dose [1]: several-fold lower than levels demonstrating signs of efficacy in BDL mice | serum and biliary BAs levels (BDL mice; [4]): attenuated BA levels in a nonsignificant fashion | urinary BA excretion (BDL mice; [4]): induced urinary BA excretion to some extent | number of dysregulated hepatic genes normalized (BDL mice; liver RNAseq, of 5790 DEGs vs sham): 15

SMILES: CCCCC1(CCCC)CN(c2ccccc2)c2cc(SC)c(OCC(=O)N[C@@H](C(=O)N[C@@H](CC)C(=O)O)c3ccc(O)cc3)cc2S(=O)(=O)N1 [A4250, odevixibat]
BA levels in serum and bile (Mdr2 −/− mice): reduced | cholestatic liver disease (Mdr2 −/− mice): improved | BA load [3, 5]: reduced | pruritus [3, 5]: decreased

SMILES: CCCCC1(CCCC)CS(=O)(=O)c2ccc(N(C)C)cc2[C@@H](c2ccc(OCCCC[N+]34CCN(CC3)CC4)cc2)[C@H]1O [SC-435]
BA levels in serum and bile (Mdr2 −/− mice): reduced | cholestatic liver disease (Mdr2 −/− mice): improved

SMILES: CCCCC1(CCCC)CS(=O)(=O)c2ccc(N(C)C)cc2[C@@H](c2ccc(OCc3ccc(C[N+]45CCN(CC4)CC5)cc3)cc2)[C@H]1O [maralixibat]
BA load ([3]; Alagille syndrome): reduced | pruritus ([3]; Alagille syndrome): decreased
